Assays:
mouse [1] = experiment: concentration in kidney after dosing; conditions: dosed: dichloromethane, iv, male, B6C3F1
Summary of the method: (§1)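 Sampling and analytical methods are those of each source and frequently went unreported. The concentration-versus-time and amount-versus-time points were compiled from published in vivo toxicokinetic studies and two structured collections. Most were digitised from plot screenshots with WebPlotDigitizer, with others copied from tables, in the reported units.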

human [2] = experiment: concentration in expired air after dosing; negative times count back from the end of exposure; conditions: dosed: dichloromethane, inhalation, duration: 6 hr, male
Summary of the method: as §1

mouse [3] = experiment: concentration in liver after dosing; conditions: dosed: dichloromethane, iv, male, B6C3F1
Summary of the method: as §1

mouse [4] = experiment: concentration in body after dosing; conditions: dosed: dichloromethane, iv, male, B6C3F1
Summary of the method: as §1

mouse [5] = experiment: concentration in lung after dosing; conditions: dosed: dichloromethane, iv, male, B6C3F1
Summary of the method: as §1

human [6] = experiment: concentration in blood after dosing; negative times count back from the end of exposure; conditions: dosed: dichloromethane, inhalation, duration: 6 hr, male
Summary of the method: as §1

ClCCl [dichloromethane]
Conditions | concentration in blood [ng/mL] | concentration in body [µg/g] | concentration in expired air [ppm] | concentration in kidney [µg/g] | concentration in liver [µg/g] | concentration in lung [µg/g]
human [2], 0.083 h, 100 ppm | – | – | 12.1 | – | – | –
human [2], 0.083 h, 350 ppm | – | – | 81.3 | – | – | –
human [2], 0.25 h, 100 ppm | – | – | 8.5 | – | – | –
human [2], 0.25 h, 350 ppm | – | – | 58.9 | – | – | –
human [2], 0.5 h, 100 ppm | – | – | 6.7 | – | – | –
human [2], 0.5 h, 350 ppm | – | – | 38.7 | – | – | –
human [2], 1 h, 100 ppm | – | – | 4.2 | – | – | –
human [2], 1 h, 350 ppm | – | – | 25.1 | – | – | –
human [2], 1.5 h, 100 ppm | – | – | 2.7 | – | – | –
human [2], 1.5 h, 350 ppm | – | – | 17.7 | – | – | –
human [2], 2 h, 100 ppm | – | – | 2.6 | – | – | –
human [2], 2 h, 350 ppm | – | – | 14.9 | – | – | –
human [2], 3 h, 100 ppm | – | – | 1.8 | – | – | –
human [2], 3 h, 350 ppm | – | – | 10.3 | – | – | –
human [2], 4 h, 100 ppm | – | – | 1.4 | – | – | –
human [2], 4 h, 350 ppm | – | – | 8.3 | – | – | –
human [2], 6 h, 350 ppm | – | – | 4.5 | – | – | –
human [2], 8 h, 350 ppm | – | – | 3.2 | – | – | –
human [2], 16 h, 350 ppm | – | – | 1.3 | – | – | –
human [6], 1 h, 100 ppm | 150 | – | – | – | – | –
human [6], 1 h, 350 ppm | 910 | – | – | – | – | –
human [6], 6 h, 100 ppm | 62 | – | – | – | – | –
human [6], 6 h, 350 ppm | 340 | – | – | – | – | –
human [6], 16 h, 100 ppm | 12 | – | – | – | – | –
human [6], 16 h, 350 ppm | 77 | – | – | – | – | –
human [6], 24 h, 350 ppm | 36 | – | – | – | – | –
mouse [1], 1 h, 10 mg/kg | – | – | – | 1.99 | – | –
mouse [1], 1 h, 50 mg/kg | – | – | – | 3.82 | – | –
mouse [1], 3 h, 10 mg/kg | – | – | – | 1.31 | – | –
mouse [1], 3 h, 50 mg/kg | – | – | – | 2.17 | – | –
mouse [1], 4 h, 10 mg/kg | – | – | – | 0.78 | – | –
mouse [1], 4 h, 50 mg/kg | – | – | – | 1.74 | – | –
mouse [1], 20 min, 10 mg/kg | – | – | – | 1.86 | – | –
mouse [1], 20 min, 50 mg/kg | – | – | – | 3.7 | – | –
mouse [1], 40 min, 10 mg/kg | – | – | – | 1.56 | – | –
mouse [1], 40 min, 50 mg/kg | – | – | – | 5.31 | – | –
mouse [3], 1 h, 10 mg/kg | – | – | – | – | 4.11 | –
mouse [3], 1 h, 50 mg/kg | – | – | – | – | 15.4 | –
mouse [3], 3 h, 10 mg/kg | – | – | – | – | 2.56 | –
mouse [3], 3 h, 50 mg/kg | – | – | – | – | 7.81 | –
mouse [3], 4 h, 10 mg/kg | – | – | – | – | 1.29 | –
mouse [3], 4 h, 50 mg/kg | – | – | – | – | 7.12 | –
mouse [3], 20 min, 10 mg/kg | – | – | – | – | 3.45 | –
mouse [3], 20 min, 50 mg/kg | – | – | – | – | 21.6 | –
mouse [3], 40 min, 10 mg/kg | – | – | – | – | 3.57 | –
mouse [3], 40 min, 50 mg/kg | – | – | – | – | 15.9 | –
mouse [4], 1 h, 10 mg/kg | – | 0.14 | – | – | – | –
mouse [4], 1 h, 50 mg/kg | – | 0.14 | – | – | – | –
mouse [4], 3 h, 50 mg/kg | – | 0.028 | – | – | – | –
mouse [4], 4 h, 50 mg/kg | – | 0.018 | – | – | – | –
mouse [4], 20 min, 10 mg/kg | – | 1.3 | – | – | – | –
mouse [4], 20 min, 50 mg/kg | – | 1.16 | – | – | – | –
mouse [4], 40 min, 10 mg/kg | – | 0.076 | – | – | – | –
mouse [4], 40 min, 50 mg/kg | – | 0.076 | – | – | – | –
mouse [5], 1 h, 10 mg/kg | – | – | – | – | – | 4.11
mouse [5], 1 h, 50 mg/kg | – | – | – | – | – | 2.96
mouse [5], 3 h, 10 mg/kg | – | – | – | – | – | 2.56
mouse [5], 3 h, 50 mg/kg | – | – | – | – | – | 1.54
mouse [5], 4 h, 10 mg/kg | – | – | – | – | – | 1.29
mouse [5], 4 h, 50 mg/kg | – | – | – | – | – | 1.23
mouse [5], 20 min, 10 mg/kg | – | – | – | – | – | 1.71
mouse [5], 20 min, 50 mg/kg | – | – | – | – | – | 6.19
mouse [5], 40 min, 10 mg/kg | – | – | – | – | – | 3.57
mouse [5], 40 min, 50 mg/kg | – | – | – | – | – | 3.98

during exposure
Conditions | concentration in blood, 100 ppm [ng/mL] | concentration in blood, 350 ppm [ng/mL] | concentration in expired air, 100 ppm [ppm] | concentration in expired air, 350 ppm [ppm]
human [2], -1 h | – | – | 43.3 | 192
human [2], -2 h | – | – | 42.8 | 190
human [2], -3 h | – | – | 41.8 | 192
human [2], -4 h | – | – | 41.2 | 176
human [2], -4.5 h | – | – | 40.4 | 165
human [2], -5 h | – | – | 39.4 | 155
human [2], -5.5 h | – | – | 36.4 | 141
human [2], -5.75 h | – | – | 34.6 | 126
human [2], -36 s | – | – | 45.7 | 202
human [6], -1 h | 1050 | 5860 | – | –
human [6], -3 h | 1110 | 5920 | – | –
human [6], -6 h | 5 | 16 | – | –
